These results are taken from the EternaBench riboswitch data.

For orientation: apparent Kd means a dissociation constant that holds for the conditions of the assay.

The test system of this series is MS2 coat protein. Nature of the series: apparent Kd, MS2 coat protein; higher = weaker binding; RNA-MaP array. Summed up: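 For each design, the apparent Kd is the median of binding-curve fits across its clusters. Designs measured on fewer than 10 clusters were dropped. The RNAs were transcribed from sequenced DNA templates on an Illumina sequencing chip and incubated at room temperature, with or without input ligand, with fluorescently labeled MS2 coat protein at 1.5 nM to 3 μM.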

Where [1] appears, read: designed as: ON switch for theophylline, no ligand.
[2] abbreviates: ligand present: theophylline, designed as: ON switch for theophylline.
[3] abbreviates: designed as: OFF switch for flavin mononucleotide, no ligand.
Setting [4] is: ligand present: flavin mononucleotide, designed as: OFF switch for flavin mononucleotide.
Where [5] appears, read: designed as: ON switch for flavin mononucleotide, no ligand.
The mark [6] stands for this setting: ligand present: flavin mononucleotide, designed as: ON switch for flavin mononucleotide.
Where [7] appears, read: designed as: OFF switch for tryptophan, no ligand.
Where [8] appears, read: ligand present: tryptophan, designed as: OFF switch for tryptophan.

As to “UACCGGUGACUCGAUACCAGUCCUCUAAAAUACAUGAGGAUCACCCAUGUAACCUUCCCAGACCCUUGGCAGCGACACAUGGAUA”, the “apparent Kd” value reads like this: under setting [1], 145 nM; under setting [2], 38.2 nM. Consider “GCCAUGUAAGGAUAUCUUAACUUGCAUCACGCGCGGAAUGGAGAGAAGGUACAUGAGGAUCACCCAUGUGAAAA”, for which the “apparent Kd” value reads like this: under setting [3], 19.8 nM; under setting [4], 28 nM.

For the sequence “AUAAACCUAACAUGAGGAUCACCCAUGUCCUCCGUCGGUCGAAGAAGGAGUAAUGCUUAUUUUUACUAGGAUAUUCGUAAUCAC”, the “apparent Kd” value runs as follows: under setting [3], 90.2 nM; under setting [4], 216 nM.

As to “GCUAGUAGAGAGAAGGAGCUUGAAUAUUUAGCGCUAGGAUAUCUUCGGUAGCCGUAGAGCAUACAUGAGGAUCACCCAUGUCCG”, the “apparent Kd” value was found to be 52.7 nM under setting [5] and 27.8 nM under setting [6]. Regarding “AUGAACAACCAGAAGGCAACGUUGGCCCAAGUUUGAGGAUAUGGACGUGGAAGUUCGCACAUGAGGAUCACCCAUGUAGAUCAG”, the “apparent Kd” value is, setting by setting: under setting [3], 14 nM; under setting [4], 12.8 nM.

Turning to “CAGGCAUGUAUAGGAUAUUGGGCUGGACGCGUUGUCGGUCGUUCCAACAUGAGGAUCACCCAUGUCAAGAAGGAUAUGCAUUCG”, the “apparent Kd” value was 38.8 nM under setting [5] and 27.3 nM under setting [6]. Take “AUCUACGUGGGUGAUACCAGCUGGUUAGUACACAUGAGGAUCACCCAUGUGCAGGCAGGCAGCCCUUGGCAGCACCGCAGUGGCU”: the “apparent Kd” value runs as follows: under setting [1], 120 nM; under setting [2], 35 nM.

On to “UGGAAGAUUGAAGGAUAUCCGGUCAAUUAAUAUGGAGAAGGUCAAUAUAUGGACAUGAGGAUCACCCAUGUAGAGUCAACUCGA”, for which the “apparent Kd” value under setting [5] worked out at 38.5 nM and the “apparent Kd” value under setting [6] amounted to 26.8 nM. With “GCAAAAGCGCUCUAGAGACAUGAGGAUCACCCAUGUGUGGGUAGAAGGUCCUACGUACCAUUAAGGAAGGAUAUACACAUAUAU”, the “apparent Kd” value runs as follows: under setting [5], 1090 nM; under setting [6], 540 nM. In the case of “CAUUAUCGCGUUAGGAUAUGAACAAGAAAUCGGCUACAGAAGGAACAUGAGGAUCACCCAUGUAUGAUCAAGAC”, the “apparent Kd” value by setting is: under setting [3], 13.1 nM; under setting [4], 10.7 nM. Consider “GCGCCAAGUAAGAAGGGCUCAAAGGAAAACCUAGACUUCACUACAUGAGGAUCACCCAUGUCUCAGCAGGAUAUUAUCGGUCAA”, for which the “apparent Kd” value is 22.2 nM under setting [5] and 17.9 nM under setting [6]. In the case of “CCACAGUAUAAAGGAUAUGCGGCCACGGCAACAGCAGAAGGUUAUGCCACUGUACAUGAGGAUCACCCAUGUCCAACUUUCCCU”, the “apparent Kd” value under setting [5] was 23.8 nM and the “apparent Kd” value under setting [6] stood at 11.9 nM.

Take “UCAUUGUGAGGAUAUUGAUAGCGGACCUUGAUUCUGUACAACAAGAAGGCACAUGAGGAUCACCCAUGUCAUCA”: the “apparent Kd” value runs as follows: under setting [3], 16.4 nM; under setting [4], 58.4 nM. Consider “CAAAGUUUUAAGAAGGGAUCGAUUAGAUUCACAUGAGGAUCACCCAUGUAGCCGGGACGGAGAGAUCAGGAUAUUAAAGAUGUC”, for which the “apparent Kd” value came out at 55.8 nM under setting [3] and 31.9 nM under setting [4]. For “UACCUUAACACGGCCGCCACUCUCUAAUAGGAUCAUGGUACCGCACAUGAGGAUCACCCAUGUUUGAGGACCGGGUGUUAUGAAG”, the “apparent Kd” value is 15.1 nM (designed as: ON switch for tryptophan, no ligand) and 28.7 nM (ligand present: tryptophan, designed as: ON switch for tryptophan). Consider “CACUGACAUGAGGAUCACCCAUGUCUCCUGCUUGUAGGAUAUAGGUGGUCGCUGGACAGUCUAGAAGGACAUGUAA”, for which the “apparent Kd” value is, setting by setting: under setting [5], 54.7 nM; under setting [6], 49.5 nM. As for “GCUGGACAUGAGGAUCACCCAUGUGAGGAUAUGAGAAGUAUCAUGCACCCGAUCCAUCUCAGAAGGCACAGGUG”, the “apparent Kd” value runs as follows: under setting [3], 71.5 nM; under setting [4], 258 nM. The matching figures for “CUGUAGACAGGAUAUGUUGUGCCGUACAUGAGGAUCACCCAUGUGAGAUCUCGCUACCAUACAGAAGGGUCUAAAC”: 43.2 nM and 57.4 nM.

For the sequence “AGAUCGCUGACCGCGGGAGAUGCGCAGGAUACCAGCCUAAUGUCCGGCCCUUGGCAGCCUGUAACAUGAGGAUCACCCAUGUGAA”, the “apparent Kd” value runs as follows: (designed as: OFF switch for theophylline, no ligand) 17.1 nM; (ligand present: theophylline, designed as: OFF switch for theophylline) 31 nM. For “AAAUGGAUCGAAGGAUAUCCCCAGACAUGAGGAUCACCCAUGUGAGGGUACAGUUAUUGUUAUCAGGAGAAGGUCGCAUUCAAA”, the “apparent Kd” value came out at 10.3 nM under setting [3] and 9.5 nM under setting [4]. As for “UCGGUACAUGAGGAUCACCCAUGUCGUCACAGAGCAGGAUAUUCAGGCUUCAGAGGUCGCGAAGAAGGGCUGGUGC”, the “apparent Kd” value was found to be 11.9 nM under setting [5] and 9.02 nM under setting [6]. The matching figures for “AAUUCCUGUAAGAAGGGCGAUAUACAUGAGGAUCACCCAUGUCGUUGGAUUGAAGAAAAUCAGACGCAGGAUAUUAUUGGGAAC”: 94.3 nM and 40 nM. As to “AAAAGAGAAGGAUAUACAGGAAAAGAAAAGAUAUUUCAAUAACAUGAGGAUCACCCAUGUAGAAGGACUAAUAG”, the “apparent Kd” value under setting [3] was found to be 11.8 nM and the “apparent Kd” value under setting [4] worked out at 9.74 nM. In the case of “CCGGGCAGUUUAGGAUAUACACGUGAUUCAUGCGUAGAAGGAAAUCACAGAAUAGUUUCCUGGACAUGAGGAUCACCCAUGUAG”, the “apparent Kd” value under setting [5] was 252 nM and the “apparent Kd” value under setting [6] stood at 147 nM.

Take “GUAACGGGAAGCAGUGGCUUGACAUGAGGAUCACCCAUGUACAGAAGGGACGAUUACGUAAUGCGUCAGGAUAUGUGCCGUAGA”: the “apparent Kd” value stood at 48 nM under setting [5] and 28.1 nM under setting [6]. With “AUUGCCCAAGGAUAUCUAUUUAGAAACAUGAGGAUCACCCAUGUCAUAAUGUUAGGCUCAAGAGAAGGUGGAAGCU”, the “apparent Kd” value worked out at 8.33 nM under setting [3] and 8.37 nM under setting [4]. “UUGAACAUGAGGAUCACCCAUGUGGAUGAUACCAGCUAAAACAUAAGCCCUUGGCAGCAUUAAAAUGAAAUAUCGAAAAGGAAAG”: the “apparent Kd” value was 143 nM under setting [1] and 54.9 nM under setting [2]. In the case of “GAAUGGAAAGGAUAUCGCUGUUCUGACAUGAGGAUCACCCAUGUACGUGUUAGCUUGUUUCGAGAAGGUUCCACUC”, the “apparent Kd” value was 15.6 nM under setting [3] and 21.8 nM under setting [4]. Consider “GACAGCGAAGGAUAUACAUGAGGAUCACCCAUGUCUCACUAACGUAGCCGCGGGUAAUGUAGAAGGUCGCGAUG”, for which the “apparent Kd” value by setting is: under setting [3], 191 nM; under setting [4], 65.4 nM. Consider “CAACACGGAGAGAAGGAAGCUGAAACGGUGCACUUAGGAUAUCUUCCGCCAGAAAACAUGAGGAUCACCCAUGUUCAGUUAACG”, for which the “apparent Kd” value under setting [5] amounted to 7.82 nM and the “apparent Kd” value under setting [6] was 7.54 nM.

For “GAAUGGAAACUAGGAUAUCGGCAGGAGCGGGAGCGAGAAGGAGUUUACUCGGUAUACAUGAGGAUCACCCAUGUGGGUGUGCUG”, the “apparent Kd” value under setting [3] turned out to be 294 nM and the “apparent Kd” value under setting [4] is 252 nM. Turning to “GAGGCACGGUCGGCCGCCACUACAGCAGUGGUCCGCCAAGCGAGGUACAUGAGGAUCACCCAUGUUAGGACCGGGACCUGUUUUU”, the “apparent Kd” value by setting is: under setting [7], 24.6 nM; under setting [8], 73.7 nM. “AUGUGCAAUACGGAUACCAGCCCGUGUAGAUACAUGAGGAUCACCCAUGUCAAUGUAAAUGGCCCUUGGCAGCCGUUUGGGAGGC”: the “apparent Kd” value runs as follows: under setting [1], 15.7 nM; under setting [2], 11.8 nM.

On to “UACAUGAGGAUCACCCAUGUGGUCAGGUUAUCCCGGACGGGAAGAAGGAUAAGAGAGUAACAUUUAUAGGAUAUUCGCCUCAUU”, for which the “apparent Kd” value runs as follows: under setting [5], 57.8 nM; under setting [6], 48.9 nM. The matching figures for “UUAGUAACCACAGGAUAUGCGGACGGGUGAAGGGCAGAAGGGUGGGAGUGCACAUGAGGAUCACCCAUGUAACACGCCAUAUUU”: 17.7 nM and 8.65 nM.

Turning to “UUCACGGGCACGGCCGCCACUAACCAACAUGAGGAUCACCCAUGUGUAUUGGACGACCUCUUUGCUAGGACCGGGUGUAUGGUUC”, the “apparent Kd” value under setting [7] turned out to be 24.8 nM and the “apparent Kd” value under setting [8] came to 30.5 nM. For the sequence “AACUUUCCCUAGAAGGUCGUGUUACAACAUGAGGAUCACCCAUGUCGCCCUAGGGCUGCUGCCGCGAAGGAUAUAGGUCCGGAG”, the “apparent Kd” value is 5.77 nM under setting [5] and 5.32 nM under setting [6]. For “UAAAAGUUAGGAUAUACUAGUGAGCAAUGAAUAACAAAGUAACAUGAGGAUCACCCAUGUAGAAGGAACUGCAG”, the “apparent Kd” value is, setting by setting: under setting [3], 12.1 nM; under setting [4], 12.4 nM.

For the sequence “AACAAAUGGGAAGGAUAUCGUUACAUGAGGAUCACCCAUGUCUACCUUGGGAGCGGUAGCUAUGUCGAGAAGGUCCAUGCGCGA”, the “apparent Kd” value runs as follows: under setting [5], 394 nM; under setting [6], 84.1 nM.

On to “ACGUAGUGCCGAGGAUAUGUAACAUGAGGAUCACCCAUGUUCUCUAACAGGUCGAUUUUAAGCACACAGAAGGCGGGUGUUGAU”, for which the “apparent Kd” value under setting [3] stood at 11.3 nM and the “apparent Kd” value under setting [4] came to 11.8 nM. With “ACUAAACCACAGAAGGAACUGAGUGCGCAAAAGUAAGGAUAUGUAAACAAUAACAUGAGGAUCACCCAUGUGACAGUAAGUUUA”, the “apparent Kd” value was 8.31 nM under setting [5] and 7.2 nM under setting [6].

In the case of “AGCGUGUAAGGAUAUCCAAUUGAUGGGAGCGGAUCUUCCCAGGAGAAGGUACAUGAGGAUCACCCAUGUGGCGC”, the “apparent Kd” value by setting is: under setting [3], 37.2 nM; under setting [4], 35 nM. The matching figures for “GGUGGGUCAGGAUAUCCCACACAAUUGCGAACGCGAUGCAGGGAGAAGGGACAUGAGGAUCACCCAUGUGGGAC”: 54.4 nM and 64.9 nM. In the case of “CACAUGUAAGGAUAUAGUGAACUAAAGCAACUAGAUGUAAACUAGAAGGUACAUGAGGAUCACCCAUGUAAAGG”, the “apparent Kd” value under setting [3] was determined as 17.3 nM.

For the sequence “AUACAAGCAAUGGAGGAUAUCGCAGAAAUCACAUGAGGAUCACCCAUGUCUUACCGUAUGUCGAGCGAGAAGGCCACGGUGCGAGU”, the “apparent Kd” value runs as follows: under setting [5], 35.5 nM; under setting [6], 17.3 nM. The matching figures for “ACAUGAGGAUCACCCAUGUCCUAAAAUGAGGCGAAUACGGCCAAGGAUAUUGGAACAACAGAAGUCAAGAAGGUGGCUAAAUUA”: 56.7 nM and 28.3 nM. For the sequence “GAAAAUACAUGAGGAUCACCCAUGUGGUGGCGUCAGAUUGGUUAGGAUAUCUUGGCGGGAUACUGAGAGAAGGAACUUUGAAGG”, the “apparent Kd” value is, setting by setting: under setting [3], 181 nM; under setting [4], 136 nM.
